Sampled rows, rich in hits. Any-hit rate of the full collection: about 3.9%.
m5-HT2A agonist: agonists of mouse serotonin 5-HT2A receptor (HTR2A) | CHO-K1 mHTR2A beta-arrestin complementation, luminescence; percent of 30 µM serotonin response | activation, % at 7.6 µM | hit rate 0.66% among 360,000;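 active means activation above a run cutoff, the mean activation of all tested compounds plus 3 SD, cut at about 14% in these data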;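 further: 0% = plate median of compound wells and 100% = 30 µM serotonin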
Target sequence (P35363 whole entry, looked up): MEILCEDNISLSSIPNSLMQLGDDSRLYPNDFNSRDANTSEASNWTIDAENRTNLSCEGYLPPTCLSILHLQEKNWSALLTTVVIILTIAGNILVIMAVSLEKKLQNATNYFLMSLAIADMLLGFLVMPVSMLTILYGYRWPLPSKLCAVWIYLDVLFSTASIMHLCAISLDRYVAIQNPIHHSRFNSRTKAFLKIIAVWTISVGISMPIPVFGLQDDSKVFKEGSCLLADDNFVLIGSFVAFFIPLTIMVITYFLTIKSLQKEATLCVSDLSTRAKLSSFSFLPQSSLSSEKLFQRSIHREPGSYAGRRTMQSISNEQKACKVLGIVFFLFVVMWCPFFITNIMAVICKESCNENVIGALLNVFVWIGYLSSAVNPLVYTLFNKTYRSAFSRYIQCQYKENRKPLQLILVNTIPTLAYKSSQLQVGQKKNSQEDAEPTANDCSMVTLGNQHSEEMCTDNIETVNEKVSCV
TAAR1 agonist: human TAAR1 agonism. Q96RJ0. CHO RD-HGA16 TAAR1, Fluo-8 calcium fluorescence; vehicle wells 0%, saturating PEA agonist 100%. activation, % at 3 µM. hit rate 0.99% among 360,000. AID 624467;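 active means activation above the mean activation of all test compounds in the run plus 3 SD, cut at about 38% in these data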
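System: CHO RD-HGA16 cells carrying human TAAR1 plus Gα16; Incubation: 17-24 h seeding, 75 min 37 °C dye, 30 min RT; Measured by: Fluo-8 fluorescence, 5 s baseline then 140 s kinetic read; Control set: DMSO and PEA EC100; Replication: single well for each compound.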
TAAR1 antagonist: antagonists of human TAAR1; Q96RJ0; hit rate 1.5% among 360,000; AID 624466; inhibition, % at 3 µM; CHO RD-HGA16 TAAR1, Fluo-8 calcium fluorescence, antagonist;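 active means inhibition above a per-plate cutoff, the mean inhibition of test compounds on that plate plus 3 SD, cut at about 49% in these data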;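 further: 0% = DMSO plus EC80 beta-PEA response and 100% = DMSO alone without agonist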
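test system = CHO RD-HGA16 cells bearing hTAAR1 | replication = singlicate | controls = DMSO-only wells and EC80 β-PEA-stimulated wells | reagent = EC80 β-phenethylamine stimulus | read-out basis = percent inhibition of PEA-evoked calcium signal, max/basal emission ratio | schedule = seeding 17-24 h prior, 75-min 37 °C, 30-min RT dye loading | signal = kinetic Fluo-8 calcium fluorescence measurement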
M1 PAM: potentiates human M1 receptor response to acetylcholine; P11229; CHO-K1 hM1, Fluo-8 calcium fluorescence, ACh EC20; 0% = ACh EC20, 100% = maximal ACh; activation, % at 3 µM; hit rate 0.088% among 360,000; in the data active means activation above about 19%, passing the limit was not always enough
CHRM1 antagonist: blocks human M1 muscarinic receptor | inhibition, % at 3 µM | hit rate 1.3% among 360,000 | CHO-K1 hM1, Fluo-8 calcium fluorescence, ACh EC80 antagonist | P11229;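 active means percent inhibition above its own plate's cutoff, namely the mean of that plate's compound wells plus 3 SD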;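 further: peak over basal fluorescence ratio during 140 s after agonist addition; 0% = ACh EC80 plus DMSO and 100% = DMSO alone without agonist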
M1 ag: agonists of human M1 muscarinic receptor; P11229; CHO-K1 hM1, Fluo-8 calcium fluorescence, agonist mode; 0% DMSO, 100% acetylcholine EC100; activation, % at 3 µM; hit rate 0.33% among 360,000;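 active means activation above the run's mean compound activation plus 3 SD, cut at about 16% in these data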;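 further: peak over basal fluorescence ratio within a 140 s kinetic read after compound addition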
Numbers without * were called inactive; / = no result shown.

SMILES	m5-HT2A agonist	TAAR1 agonist	TAAR1 antagonist	M1 PAM	CHRM1 antagonist	M1 ag
CC(=O)c1ccc(NC(=O)CN2CCOCC2)cc1	-5	9	-13	7	5	-2
O=C(CN1C(=O)NC2(CCCCCCC2)C1=O)Nc1ccc(OC(F)F)cc1	1	-1	-5	8	-21	-5
C=CCn1c(CNC(=O)c2ccccc2F)nnc1SCc1nc2ccccc2c(=O)[nH]1	3	1	-6	-5	5	-3
CCOC(=O)Cc1csc(NC(=O)CSc2cc(Cl)ccc2Cl)n1	6	4	-9	6	-4	1
COc1cccc2cc(C(C)N(CCCN3CCOCC3)C(=S)Nc3cc(C)ccc3C)oc12 (stereo unspecified)	-2	-3	-30	11	-13	-5
O=C(NCCCn1ccnc1)C1CCN(S(=O)(=O)c2cc([N+](=O)[O-])ccc2Cl)CC1	-2	2	-1	-15	8	-9
CC(C)(C)C(=O)Nc1ccccc1N1CCN(C(=O)c2ccc(Cl)cc2)CC1	-1	2	-28	3	-11	-3
Cc1[nH]c2c(Cl)cccc2c(=O)c1CN1CCCCCC1	-9	-1	-11	-3	-7	-10
CN(C)c1ccc(/C=C/c2ccc3c4ccccc4ccc3[n+]2-c2ccccc2)cc1	-3	10	22	-26	64*	2
CCN(CC)CCOC(=O)C12CC3CC(CC(C3)C1)C2	-3	-1	4	-21	41*	-5
COC(=O)c1ccc(CSc2nnnn2C)o1	5	8	-6	-18	43*	-4
CCOc1ccc(CCNC(=O)c2cccc(C#N)c2)cc1OCC	6	7	7	9	-11	-2
CN(c1ccccc1)S(=O)(=O)c1ccc(Cl)c(C(=O)OCC(=O)c2c(N)n(C)c(=O)n(C)c2=O)c1	0	12	61*	-15	25	-5
O=C(O)CSc1cn(Cc2ccccc2)c2ccccc12	-5	0	-5	9	-12	-3
O=C(Nc1ccccc1F)c1c[nH]c(=O)[nH]c1=O	-3	1	-16	-12	40*	-3
CCCCn1nnnc1C(c1cccc2ccccc12)N1CCN(C/C=C/c2ccccc2)CC1 (stereo unspecified)	-6	2	-27	-25	95*	-5
O=c1nc(Nc2ccc([N+](=O)[O-])cc2)[nH]c(=O)[nH]1	6	1	9	-1	-4	-2
COc1cccc(C2SCC(=O)N2c2ccc(Cl)cc2)c1OC (stereo unspecified)	-4	2	9	-20	51*	-9
CCNC(=O)C1(c2ccccc2)CCCC1	1	4	3	10	-12	0
O=C(O)c1ccc(Nc2nc(-c3ccccc3)cs2)cc1	-2	38*	28	9	-6	11
CC(=O)Nc1ccc(OCC(=O)Nc2ccc(Cl)c(S(=O)(=O)N3CCOCC3)c2)cc1	2	14	45	-26	37*	4
COc1ccc(C(=O)NCC2CCN(C(=O)C(=O)c3cc4ccccc4o3)CC2)cc1	/	-1	16	/	/	/
COc1ccccc1C(CC(=O)c1ccccc1)C(=O)c1ccccc1 (stereo unspecified)	0	6	73*	/	/	/
O=C(Nc1ccccc1Br)c1ccccc1-c1ccccc1	0	9	13	-7	0	-8
O=C(CSc1ncc(-c2ccc(F)cc2)n1Cc1ccco1)Nc1nccs1	-4	46*	40	-2	12	2
Cc1nn(C)c(C)c1CN(C)S(=O)(=O)c1ccc2ccccc2c1	1	7	23	-12	24*	7
COCCCNC(=S)Nc1ccc(OC(F)F)cc1C	12	0	25	1	3	-2
CC(=O)N1CCc2ccc(S(=O)(=O)N3CCc4ccccc43)cc21	-1	12	13	-20	35*	-3
CN(C)C(CNC(=O)c1cc(S(=O)(=O)N(C)Cc2ccccc2)ccc1Cl)c1ccco1 (stereo unspecified)	-5	5	14	-13	31*	-1
O=C(Nc1ccc(S(=O)(=O)N2CCCC2)cc1)c1ccc(F)cc1	4	2	-10	6	-5	-3

Screens (PubChem BioAssay)
